Screens from PubChem BioAssay.
Rows were chosen to be rich in hits. Some 9.6% of all compounds tested hit in one or more screens of this group.
bCat KO growth: primary screen for growth suppressors in beta-catenin knockout HCT116 cells (colon tumor, human) | HCT116 beta-catenin knockout viability, CellTiter-Glo, 60 h; stronger effect = lower value | viability, % at 10 µM | 1.5% of 140,000 active | AID 818, 2007;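 active means viability at or under a set limit, the compound median less 4 SD, cut at about 6% in these data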;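 further: 0% = Hyamine 1622 control at 20 µM and 100% = untreated cell control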
TNAP inh hiacc: human TNAP enzyme inhibitors, primary screen, biochemical, luminescent, high phosphate acceptor level, uHTS. Alkaline phosphatase, tissue-nonspecific isozyme (Homo sapiens), P05186. purified TNAP, CDP-star luminescence, 1 M DEA. inhibition, % at 20 µM. 0.03% of 200,000 active. AID 1135, 2008;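 active means over 50% inhibition of tissue-nonspecific alkaline phosphatase at 20 µM in the single-dose screen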;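 further: plate controls were DMSO wells for no effect and EDTA-quenched wells as full inhibition for full effect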
Target sequence (P05186 whole entry, looked up): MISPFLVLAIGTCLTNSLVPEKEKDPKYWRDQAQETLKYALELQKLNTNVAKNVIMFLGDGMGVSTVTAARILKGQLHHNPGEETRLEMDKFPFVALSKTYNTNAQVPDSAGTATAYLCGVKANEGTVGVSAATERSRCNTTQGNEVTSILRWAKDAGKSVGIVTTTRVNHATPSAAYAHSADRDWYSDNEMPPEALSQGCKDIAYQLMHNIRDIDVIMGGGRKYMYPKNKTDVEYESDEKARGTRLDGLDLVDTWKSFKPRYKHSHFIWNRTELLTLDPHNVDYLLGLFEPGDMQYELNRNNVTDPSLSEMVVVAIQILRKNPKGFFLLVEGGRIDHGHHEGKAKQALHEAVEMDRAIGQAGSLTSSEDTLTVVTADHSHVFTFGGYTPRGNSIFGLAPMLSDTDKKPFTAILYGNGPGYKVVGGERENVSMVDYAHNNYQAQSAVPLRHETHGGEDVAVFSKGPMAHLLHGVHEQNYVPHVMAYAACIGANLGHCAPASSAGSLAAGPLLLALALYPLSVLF
TNAP act hi DEA: TNAP activators at high phosphate acceptor level, primary screen, biochemical, luminescence, uHTS. Alkaline phosphatase, tissue-nonspecific isozyme (Homo sapiens), P05186. purified TNAP, CDP-star luminescence, 1 M DEA, 30 min; stronger effect = higher value; 0 = EDTA background, 1 = DMSO-only activity. activation factor at 20 µM. 200,000 tested, under 10 active. AID 1136, 2008;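 active means activation factor at least 2 at 20 µM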
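Dosing: 20 µM single point. System: human TNAP. Amount: TNAP 1/800 final. Incubation: 30 min, room temperature. Read-out: TNAP activation factor scaled between EDTA and DMSO control wells. Signal: luminescence from CDP-star hydrolysis. Medium: 1 M DEA, pH 9.8, Mg2+, Zn2+. Control set: EDTA negative control, DMSO positive control.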
HCT116 PTEN-null: growth suppression of PTEN-null HCT116, primary screen, cell-based, CellTiter-Glo; 1.2% of 140,000 active; HCT116 PTEN-null viability, 60 h; stronger effect = lower value; viability, % at 10 µM;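 active means viability at or below a set limit, 4 SD under the median of all tested compounds, cut at about 3.7% in these data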;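 further: PTEN knockout HCT116 line with beta catenin targeted HCT116 as companion control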
TNAP inh noacc: human TNAP enzyme inhibitors, primary screen, biochemical, luminescent, no phosphate acceptor, uHTS; inhibition, % at 20 µM; 0.26% of 200,000 active; Alkaline phosphatase, tissue-nonspecific isozyme (Homo sapiens), P05186; AID 1012, 2008; purified TNAP, CDP-star luminescence, 30 min;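 active means tissue-nonspecific alkaline phosphatase inhibition above about 50% at 20 µM in the single-dose screen, limit read from the data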;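 further: 0% = DMSO negative control and 100% = EDTA positive control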
L major viab: Leishmania major promastigote growth inhibition, primary screen; Leishmania major promastigotes, resazurin fluorescence viability; inhibition, % at 10 µM; 9% of 200,000 active; AID 1063, 2008; in the data active means inhibition above about 50%;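 further: promastigotes grown with compound for 44 hours at 28 °C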
The depositor's hits bear a star; nt = no result shown.

SMILES	bCat KO growth	TNAP inh hiacc	TNAP act hi DEA	HCT116 PTEN-null	TNAP inh noacc	L major viab
O=C(COc1ccccc1[N+](=O)[O-])c1ccccc1	nt	8.6	0.9	nt	11.4	98.9*
Cc1cc(NN)nc(NS(=O)(=O)c2ccccc2)n1	nt	-6.1	1.1	nt	50.5*	-7.4
COc1ccccc1/C=C/C=C1N=C(/C=C/c2ccc(Cl)cc2)OC/1=O	88.6	7.4	0.9	94.7	17.5	-4.0
O=C1CCCC(=O)C1C(=O)C1CCN(S(=O)(=O)c2ccccc2)CC1	nt	-5.3	1.1	nt	0.3	2.8
COC(=O)c1ccccc1C(=O)N1CCCC(CCC(=O)NCc2ccc(F)c(F)c2)C1 (stereo not given)	nt	-6.1	1.1	nt	-10.5	-2.2
COc1ccc(-c2nc(NC(C)=O)sc2-c2ccccc2)cc1	nt	-2.4	1	nt	-4.9	31.2
CCCC(=O)Nc1nnc(SCC)s1	99.9	-5.3	1.1	107.0	-13.6	69.8*
CCOc1ccc(Br)cc1S(=O)(=O)Nc1ccc(N2CCOCC2)cc1	97.1	-0.1	1	92.8	-10.4	8.1
COc1ccc(OC2C(=O)N(Cc3ccc(F)cc3)C2c2ccc(OC)c(OC)c2)cc1 (stereo not given)	88.3	0.5	1	85.4	-4.8	5.5
CC(=O)Nc1ccc(SCC(=O)c2cc(C)n(CC(F)(F)F)c2C)cc1	80.8	-0.7	1	77.6	-13.4	61.4*
Cc1ccc(NC(=O)C2CCCN2C(=O)NCc2ccccc2)cc1 (stereo not given)	nt	-5.6	1.1	nt	-6.3	-4.3
O=C(N/N=C/c1cc([N+](=O)[O-])c(N2CCOCC2)cc1N1CCOCC1)c1cccnc1	nt	5.5	0.9	nt	-1.7	4.5
FC(F)(F)c1cccc(NC(=S)NC2CCCC2)c1	96.8	-5.4	1.1	78.2	-7.5	73.8*
O=C(Oc1ccc(NC2=NS(=O)(=O)c3ccccc32)cc1)c1cccnc1	nt	-1.8	1	nt	-10.0	-8.8
Cc1sc2ncnc(NCc3cccnc3)c2c1C	nt	-2.9	1	nt	-9.1	5.3
COc1ccc(Cl)cc1NC(=O)c1ccco1	89.0	-3.8	1	95.1	-10.9	64.4*
Cc1ccc(SCC(=O)N(C)C2CCS(=O)(=O)C2)cc1 (stereo not given)	nt	-0.5	1	nt	-2.7	-3.5
CCCN(CCO)Cc1cccc(Oc2ccccc2)c1	70.5	-2.3	1	72.1	-7.5	97.2*
NNc1nc2c(F)cccc2s1	89.3	7.7	0.9	89.6	-16.4	-2.7
O=[N+]([O-])c1cc(S(=O)(=O)N2CCCC2)ccc1N/N=C/c1cccnc1	89.7	9.0	0.9	93.1	32.1	60.4*
CCCCCCCn1c(=N)n(CC(O)c2ccco2)c2ccccc21 (stereo not given)	nt	-5.4	1.1	nt	-7.1	81.8*
N#Cc1c(-c2ccccc2Cl)cc(-c2ccccc2)nc1Br	76.4	-3.9	1	70.5	8.1	4.2
COc1ccc(S(=O)(=O)NCc2ccco2)cc1N(C)S(=O)(=O)c1ccccc1	nt	-8.5	1.1	nt	-12.9	59.5*
CCOC(=O)c1ccc(-n2c(CN3CCN(CC)CC3)nc3ccc([N+](=O)[O-])cc3c2=O)cc1	nt	-3.7	1	nt	4.7	0.0
O=S(=O)(/C=C/c1ccccc1)N1CCN(c2nc(-c3ccccc3)nc3ccccc23)CC1	nt	0.5	1	nt	-7.3	64.9*
Cc1nn(C)c(C)c1CNC(=O)Nc1cccc(Cl)c1C	nt	0.9	1	nt	-6.2	-4.4
Cc1c(C(=O)NC(=S)Nc2ccc(NC(=O)c3cccs3)cc2)cccc1[N+](=O)[O-]	nt	nt	nt	nt	nt	98.0*
CCc1ccc(C(=O)NCc2cnn(C)c2)s1	nt	-3.6	1	nt	-6.0	-1.1
Oc1ccccc1-c1nc(NCCN2CCOCC2)c2ccccc2n1	52.4	-4.8	1	45.3	5.0	49.5
